A selection: hits, their analogues and other compounds. The true share with any hit is near 2.3%.
STAT3 inh-1 = inhibitors of IL-6 induced STAT3 signaling; U3A cells, IL-6 STAT3-luciferase reporter, luminescence; host cell line lacks STAT1; AID 862; actives 0.89% (n = 190,000); inhibition, % at 5.5 µM;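 active means inhibition above the mean inhibition across all screened compounds plus 3 SD, cut at about 44% in these data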;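 further: 0% = DMSO only wells and 100% = 100 µM nifuroxazide control wells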
PPC-1+TRAIL kill = kills PPC-1 cancer cells in the presence of TRAIL; PPC-1 cells + TRAIL, ATPLite viability luminescence; cell killing (% activity), % at 4 µM or 5 µM; actives 0.41% (n = 220,000); AID 1443;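 active means cell killing above 50% in the first pass at 4 µM, then a duplicate retest at 5 µM averaging 50% or more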;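 further: plate controls were cells with TRAIL plus DMSO for no effect and medium-only wells lacking cells for full effect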
STAT3 activator = activators of IL-6 induced STAT3 signaling; AID 871; U3A cells, IL-6 STAT3-luciferase reporter, luminescence; 100% = signal with IL-6 EC80 alone; activation (% of control), % at 5.6 µM; actives 0.91% (n = 190,000);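 active means activation above the screen-wide mean of compound activation plus 3 SD, cut at about 130% in these data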;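 further: 0% = background luminescence of wells with medium and substrate only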
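Detection: reporter luminescence signal / Assay system: STAT1-lacking human U3A cells, STAT3 luciferase reporter / Incubation: compound pre-incubation 1 h before IL-6, then 6 h stimulation at 37 °C / Control set: IL-6-only high control / Read-out: % activation relative to IL-6 control / Probe or stimulus: Interleukin-6, 33 ng/mL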
HSP90 refold inh = HSP90 refolding inhibition in rabbit reticulocyte lysate | luciferase refolding luminescence, 3 h | inhibition, % at 5.6 µM | actives 0.91% (n = 290,000) | AID 1789;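 active means inhibition above the screen-wide mean plus 3 SD, computed separately per campaign, cut at about 16% in these data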;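 further: 0% = DMSO wells and 100% = 60 µM geldanamycin wells; inhibitors lower the luminescence because luciferase stays unfolded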
C8 TRAIL sens = caspase-8 TRAIL sensitization; NB7+C8 cells + TRAIL, ATPlite viability luminescence; AID 624354; actives 1% (n = 360,000); inhibition (viability loss, TRAIL sensitization), % at 10 µM;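 active means compounds causing at least 50% loss of cell viability in the single-dose screen, relative to plate controls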
STAT1 blocker = inhibitors of IFN-gamma induced STAT1 signaling; NIH 3T3 STAT1-luciferase reporter, luminescence; inhibition, % at 5.5 µM; actives 0.35% (n = 200,000);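 active means inhibition above a set limit, the mean inhibition across all tested compounds plus 3 SD, cut at about 34% in these data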;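 further: 0% = IFN-gamma with DMSO and 100% = IFN-gamma with 300 µM nifuroxazide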
STAT3 inh-2 = STAT3 inhibition, confirmation assay; shares compounds with STAT3 inh-1; U3A cells, IL-6 STAT3 luciferase reporter, luminescence; cell line lacks STAT1; inhibition, % at 5.7 µM; actives 45% (n = 1,200); AID 1265;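 active means inhibition above the hit cutoff computed for the primary STAT3 screen, cut at about 44% in these data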;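 further: 0% = IL-6 plus DMSO and 100% = IL-6 plus nifuroxazide control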
NFkB inh STAT3ct = inhibits NF-kappaB, counter-screen to STAT3 inhibitors; actives 36% (n = 1,200); shares compounds with STAT3 inh-1; HEK293T NF-kB luciferase reporter, TNF-alpha induced; inhibition, % at 5.7 µM;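 active means inhibition above the mean of solvent-only control wells plus 3 SD, cutoff set per campaign, cut at about 13% in these data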;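 further: 0% = TNF-alpha with DMSO and 100% = TNF-alpha with MG high control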
STAT1 inh STAT3c = counter-screen for STAT3 inhibitors: STAT1 inhibition. NIH 3T3 STAT1-luciferase reporter, IFN-gamma induced, luminescence. AID 1317. inhibition, % at 5.7 µM. shares compounds with STAT3 inh-1. actives 27% (n = 1,200);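 active means inhibition above the mean plus 3 SD of solvent-only control wells, limit set per screening run, cut at about 16% in these data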;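 further: 0% = DMSO with IFN-gamma and 100% = nifuroxazide control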
Numbers without * were called inactive.

How did CC1(C)Cc2ccccc2-c2nnc(SCC(=O)N3CCN(c4ccccc4)CC3)n21 do in these assays?
STAT3 inh-1: 44*; PPC-1+TRAIL kill: 29; STAT3 activator: 67; HSP90 refold inh: -3; C8 TRAIL sens: 8; STAT1 blocker: 2; STAT3 inh-2: 20; NFkB inh STAT3ct: -2; STAT1 inh STAT3c: -3

Results for CN(C)CC(=O)c1c[nH]c2ccccc12 ?
STAT3 inh-1: -17; PPC-1+TRAIL kill: 14; STAT3 activator: 118; HSP90 refold inh: 1; C8 TRAIL sens: -5; STAT1 blocker: -2

What do the screens show for `O=C1CCC/C1=C/Nc1cccc(F)c1`?
PPC-1+TRAIL kill: 4; HSP90 refold inh: -3; C8 TRAIL sens: -29

Results for OC(CN1CCN(c2cccc(Cl)c2)CC1)c1ccc(F)cc1 (stereo not given) ?
HSP90 refold inh: 5; C8 TRAIL sens: 11

What do the screens show for `COc1ccc(C)c2sc(N(CCCN(C)C)C(=O)c3ccc(S(=O)(=O)N4CCc5ccccc5C4)cc3)nc12`?
C8 TRAIL sens: 93*

Results for COC(=O)C(NC(=O)CCC(=O)N[C@@H](C(=O)OC)c1ccccc1)c1ccccc1 (stereo not given in full) ?
HSP90 refold inh: -6; C8 TRAIL sens: -3

What do the screens show for `CCOC(=O)C1=C[C@@H](C(C)C)N(S(=O)(=O)c2ccc(C)cc2)[C@H]1c1ccccc1F`?
C8 TRAIL sens: 2

Results for Cn1cccc1Cc1nnc(SCC(=O)N2CCCC2)n1CCc1ccccc1 ?
STAT3 inh-1: -1; PPC-1+TRAIL kill: 5; STAT3 activator: 104; HSP90 refold inh: -3; C8 TRAIL sens: -16; STAT1 blocker: 0

Results for CN(C)c1ccc(N/C=C/C(=O)c2ccco2)cc1 ?
STAT3 inh-1: 60*; PPC-1+TRAIL kill: 25; STAT3 activator: 53; HSP90 refold inh: 9; C8 TRAIL sens: 62*; STAT1 blocker: 31; STAT3 inh-2: 25; NFkB inh STAT3ct: 25*; STAT1 inh STAT3c: -22

What do the screens show for `Cc1cc(C(=O)COC(=O)C23CC4CC(CC(O)(C4)C2)C3)c(C)n1-c1c(C)n(C)n(-c2ccccc2)c1=O`?
STAT3 inh-1: 2; PPC-1+TRAIL kill: -20; STAT3 activator: 100; HSP90 refold inh: 1; C8 TRAIL sens: 29; STAT1 blocker: -15

How did CC(=O)Oc1ccc(-c2nc3ccccc3c(=O)o2)cc1 do in these assays?
HSP90 refold inh: 3; C8 TRAIL sens: -6

Results for Cc1ccc(-c2nc(-c3ccccc3)no2)cc1 ?
STAT3 inh-1: 55*; PPC-1+TRAIL kill: 11; STAT3 activator: 55; HSP90 refold inh: -2; C8 TRAIL sens: 37; STAT1 blocker: -35; STAT3 inh-2: 40; NFkB inh STAT3ct: 5; STAT1 inh STAT3c: -49

Results for CC(C)(C)NC(=O)NC(=O)COc1ccc(Br)cc1Br ?
STAT3 inh-1: -7; PPC-1+TRAIL kill: -2; STAT3 activator: 104; HSP90 refold inh: 6; C8 TRAIL sens: 12; STAT1 blocker: -106

Results for CCOC(=O)c1cccc(NC(=O)CSc2nc3cccnc3n2C)c1 ?
STAT3 inh-1: 59*; PPC-1+TRAIL kill: 25; STAT3 activator: 55; HSP90 refold inh: 2; C8 TRAIL sens: -2; STAT1 blocker: 14; STAT3 inh-2: 43; NFkB inh STAT3ct: 3; STAT1 inh STAT3c: 7

How did CCCC(=O)c1cc2c(cc1NC(=O)c1ccccc1F)OCCO2 do in these assays?
STAT3 inh-1: 29; PPC-1+TRAIL kill: 23; STAT3 activator: 79; HSP90 refold inh: 1; C8 TRAIL sens: -23; STAT1 blocker: -6

What do the screens show for `C[C@@]12C(=O)N(CC3CCCO3)CC(=O)N1[C@H]1c3ccccc3OC[C@@H]1[C@@H]2c1ccccc1` (stereo not given in full)?
C8 TRAIL sens: 2

How did NS(=O)(=O)c1ccc2nc(NC(=O)CS(=O)(=O)c3ccccc3)sc2c1 do in these assays?
HSP90 refold inh: -6; C8 TRAIL sens: 4

What do the screens show for `COc1ccc(C(=O)NCCN(C)C)c2nc3ccccc3cc12`?
C8 TRAIL sens: 51*

What do the screens show for `CCOC(=O)c1cc(-c2ccccc2)sc1NC(=O)C(C)C`?
STAT3 inh-1: 10; PPC-1+TRAIL kill: 36; STAT3 activator: 94; HSP90 refold inh: 0; C8 TRAIL sens: 6; STAT1 blocker: 3

How did c1ccc(-c2ncc(-c3ccn[nH]3)s2)cc1 do in these assays?
STAT3 inh-1: 46*; PPC-1+TRAIL kill: 24; STAT3 activator: 65; HSP90 refold inh: 1; C8 TRAIL sens: 43; STAT1 blocker: -22; STAT3 inh-2: 2; NFkB inh STAT3ct: -24; STAT1 inh STAT3c: -112

What do the screens show for `Cc1ccc(NC(=O)COC(=O)c2cccc(OC(F)F)c2)cc1S(=O)(=O)N1CCCCC1`?
C8 TRAIL sens: -9

What do the screens show for `O/C(=C\c1ccc2ccccc2n1)c1ccc(O)cc1O`?
STAT3 inh-1: 61*; PPC-1+TRAIL kill: 48; STAT3 activator: 52; HSP90 refold inh: 0; C8 TRAIL sens: 66*; STAT1 blocker: 4; STAT3 inh-2: 29; NFkB inh STAT3ct: -21; STAT1 inh STAT3c: -88

What do the screens show for `Cc1onc(-c2c(F)cccc2Cl)c1C(=O)NCc1ccc2c(c1)OCO2`?
HSP90 refold inh: -7; C8 TRAIL sens: 0

How did COc1ccc(-c2nc(-c3ccc(Br)o3)no2)cc1 do in these assays?
STAT3 inh-1: 49*; PPC-1+TRAIL kill: 29; STAT3 activator: 65; HSP90 refold inh: -3; C8 TRAIL sens: 41; STAT1 blocker: -21; STAT3 inh-2: 8; NFkB inh STAT3ct: -19; STAT1 inh STAT3c: -132

Results for O=C(Nc1cnc2ccccc2c1)c1cccc(-n2cnnn2)c1 ?
STAT3 inh-1: -34; PPC-1+TRAIL kill: 14; STAT3 activator: 138*; HSP90 refold inh: 1; C8 TRAIL sens: 8; STAT1 blocker: -38
